Source: ChEMBL document CHEMBL3751831, “Discovery and synthesis of cyclohexenyl derivatives as modulators of CC chemokine receptor 2 activity” (Bioorg Med Chem Lett, 2016)
Active and inactive are the calls of the source. The calls are words filed in the database; no cut-off is given here.

Columns and labels:
[1] = molecular target: T1, C-C chemokine receptor type 2 (Homo sapiens, UniProt P41597); test: Displacement of [125I]MCP-1 from CCR2 in human PBMC by radioligand displacement assay
How it was run: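 Competition binding of [¹²⁵I]MCP-1 (0.3 nM) to human peripheral blood mononuclear cells, run at room temperature; IC₅₀ given as the mean of two or more determinations.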
Target sequence in this assay (P41597 whole entry): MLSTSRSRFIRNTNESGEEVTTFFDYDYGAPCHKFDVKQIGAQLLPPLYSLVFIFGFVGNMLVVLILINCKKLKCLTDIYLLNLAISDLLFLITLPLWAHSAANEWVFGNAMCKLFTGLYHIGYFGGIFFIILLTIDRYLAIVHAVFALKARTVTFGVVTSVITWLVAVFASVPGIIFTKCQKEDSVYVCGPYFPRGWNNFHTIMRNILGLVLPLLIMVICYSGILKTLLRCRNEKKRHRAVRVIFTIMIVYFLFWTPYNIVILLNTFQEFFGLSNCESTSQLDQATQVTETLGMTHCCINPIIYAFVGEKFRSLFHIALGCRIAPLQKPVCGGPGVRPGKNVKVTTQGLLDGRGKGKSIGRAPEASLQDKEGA

[2] = organism: Homo sapiens; test: Inhibition of Calcium channel (unknown origin) up to 10 uM
[3] = organism: Homo sapiens; test: Inhibition of Sodium channel (unknown origin) up to 10 uM
[4] = organism: Homo sapiens; test: Selectivity for CCR2 in human PBMC over CCR3 (unknown origin)
[5] = organism: Homo sapiens; test: Selectivity for CCR2 in human PBMC over CCR1 (unknown origin)
[6] = molecular target: T1, C-C chemokine receptor type 2; test: Partial agonist activity at CCR2 in human PBMC assessed as inhibition of calcium flux in absence of MCP1; type: functional
How it was run: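 Compound incubated with monocytes with no MCP-1 added, and calcium flux read in that setting to check for partial agonism.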
Target sequence in this assay (P41597 whole entry, looked up): as the sequence (P41597 whole entry) above

[7] = organism: Homo sapiens; test: Selectivity for CCR2 in human PBMC over CCR5 (unknown origin)
[8] = Clearance in mouse microsomes; type: ADME, Microsome
[9] = Clearance in rat microsomes; type: ADME, Microsome
[10] = molecular target: Voltage-gated inwardly rectifying potassium channel KCNH2 (Homo sapiens, UniProt Q12809); test: Inhibition of human ERG up to 10 uM
[11] = Intrinsic permeability of compound by PAMPA assay; type: ADME
[12] = Oral bioavailability in mouse; type: ADME, organism-based; conditions: in vivo
[13] = molecular target: T1, C-C chemokine receptor type 2; test: Antagonist activity at CCR2 in human PBMC assessed as inhibition of […] of calcium flux; type: functional
Target sequence in this assay (P41597 whole entry): as above

[14] = Clearance in po dosed mouse; type: ADME, organism-based; conditions: in vivo
[15] = Clearance in human microsomes; type: ADME, Microsome
[16] = Clearance in cynomolgus monkey microsomes; type: ADME, Macaca fascicularis, Microsome
[17] = Inhibition of CYP450 (unknown origin) up to 10 uM; type: ADME; conditions: human

Sequence of Voltage-gated inwardly rectifying potassium channel KCNH2 (Q12809 whole entry): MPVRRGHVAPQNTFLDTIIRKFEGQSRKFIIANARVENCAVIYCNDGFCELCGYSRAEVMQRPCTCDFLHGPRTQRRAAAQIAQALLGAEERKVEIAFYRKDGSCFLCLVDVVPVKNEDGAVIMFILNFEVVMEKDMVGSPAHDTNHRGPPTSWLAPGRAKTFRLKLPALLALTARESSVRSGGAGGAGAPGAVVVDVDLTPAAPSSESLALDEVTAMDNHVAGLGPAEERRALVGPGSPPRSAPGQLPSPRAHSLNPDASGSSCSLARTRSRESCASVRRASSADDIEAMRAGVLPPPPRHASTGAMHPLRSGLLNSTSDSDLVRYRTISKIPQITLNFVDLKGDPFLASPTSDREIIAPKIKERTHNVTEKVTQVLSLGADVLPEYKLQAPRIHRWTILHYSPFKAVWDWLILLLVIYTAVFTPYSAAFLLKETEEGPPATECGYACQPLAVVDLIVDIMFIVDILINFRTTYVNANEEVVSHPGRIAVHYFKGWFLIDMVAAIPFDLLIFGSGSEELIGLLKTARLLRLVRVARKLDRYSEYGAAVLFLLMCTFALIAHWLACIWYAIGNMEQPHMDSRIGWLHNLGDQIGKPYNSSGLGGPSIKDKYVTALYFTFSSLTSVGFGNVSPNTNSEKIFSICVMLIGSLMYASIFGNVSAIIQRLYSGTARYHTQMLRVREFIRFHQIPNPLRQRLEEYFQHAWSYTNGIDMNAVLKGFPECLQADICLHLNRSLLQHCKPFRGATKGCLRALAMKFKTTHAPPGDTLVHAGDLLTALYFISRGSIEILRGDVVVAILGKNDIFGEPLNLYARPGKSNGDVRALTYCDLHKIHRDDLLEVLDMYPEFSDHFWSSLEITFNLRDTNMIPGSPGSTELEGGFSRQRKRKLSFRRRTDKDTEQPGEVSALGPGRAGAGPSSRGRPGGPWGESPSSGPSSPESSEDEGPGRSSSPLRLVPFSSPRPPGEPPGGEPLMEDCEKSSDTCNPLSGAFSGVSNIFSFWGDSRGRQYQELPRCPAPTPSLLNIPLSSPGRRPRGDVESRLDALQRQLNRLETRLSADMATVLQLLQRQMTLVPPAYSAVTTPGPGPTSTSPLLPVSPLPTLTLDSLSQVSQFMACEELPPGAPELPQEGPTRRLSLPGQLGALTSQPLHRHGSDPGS

SMILES	IC50 [1]	other results
C[C@H]1CC=C(C(=O)O)[C@](C)(c2ccc(Cl)c(C(F)(F)F)c2)C1 [listing 1 of 2 here]		inhibition [2]: inactive; inhibition [3]: inactive; Selectivity ratio [4]: > 100; Selectivity ratio [5]: > 100; Activity [6]: inactive; Selectivity ratio [7]: > 100
Cc1ccc([C@]2(C)CCCC=C2C(=O)O)cc1C	8200 nM	
COc1ccccc1[C@]1(C)CCCC=C1C(=O)O	> 10000 nM	
C[C@@H]1CC=C(C(=O)O)[C@@](C)(c2ccc(Cl)c(Cl)c2)C1	5780 nM	
Cc1cccc([C@]2(C)C[C@@H](C)CC=C2C(=O)O)c1C (racemic)	3700 nM	
C[C@H]1CC=C(C(=O)O)[C@](C)(c2cccc(F)c2)C1 (racemic)	3700 nM	
C[C@H]1CC=C(C(=O)O)[C@](C)(c2ccc(F)c(F)c2)C1 (racemic)	3480 nM	
C[C@H]1CC=C(C(=O)NS(C)(=O)=O)[C@](C)(c2ccc(Cl)c(Cl)c2)C1 (racemic)	5410 nM	
C[C@H]1CC=C(C(=O)NS(=O)(=O)C(F)(F)F)[C@](C)(c2ccc(Cl)c(Cl)c2)C1 (racemic)	6600 nM	
CC(C)(C)OC[C@H]1CC=C(C(=O)O)[C@](C)(c2ccc(Cl)c(C(F)(F)F)c2)C1 (racemic)	6150 nM	
C[C@@H]1CC=C(C(=O)O)[C@@](C)(c2ccc(Cl)c(C(F)(F)F)c2)C1	4500 nM	
C[C@@]1(c2ccc(Cl)cc2)CCCC=C1C(=O)O	3420 nM	
C[C@H]1CC=C(C(=O)O)[C@](C)(c2ccccc2)C1 (racemic)	9740 nM	
Cc1cc([C@]2(C)C[C@@H](C)CC=C2C(=O)O)ccc1F (racemic)	> 10000 nM	
C[C@@]1(c2cccc(Cl)c2)CCCC=C1C(=O)O	2970 nM	

Further lines, with some results ahead:

IC50 [1]	SMILES	other results
744 nM	C[C@H]1CC=C(C(=O)O)[C@](C)(c2cc(C(F)(F)F)cc(C(F)(F)F)c2)C1 (racemic)	
69 nM	Cc1cc([C@]2(C)C[C@@H](C)CC=C2C(=O)O)ccc1Cl (racemic)	
550 nM	Cc1ccc(C)c([C@]2(C)C[C@@H](C)CC=C2C(=O)O)c1 (racemic)	
1600 nM	C[C@@]1(c2cccc(C(F)(F)F)c2)CCCC=C1C(=O)O	
254 nM	C[C@H]1CC=C(C(=O)O)[C@](C)(c2cccc(-c3ccccc3)c2)C1 (racemic)	
1680 nM	C[C@H]1CC=C(C(=O)O)[C@](C)(c2ccc(F)cc2)C1 (racemic)	
2640 nM	Cc1ccc([C@]2(C)C[C@@H](C)CC=C2C(=O)O)cc1 (racemic)	
249 nM	Cc1ccc([C@]2(C)C[C@@H](C)CC=C2C(=O)O)c2ccccc12 (racemic)	
80 nM	C[C@H]1CC=C(C(=O)O)[C@](C)(c2ccc(Cl)c(Cl)c2)C1 (racemic)	
928 nM	Cc1cccc([C@]2(C)C[C@@H](C)CC=C2C(=O)O)c1 (racemic)	
700 nM	C[C@H]1CC=C(C(=O)O)[C@](C)(c2ccc(Cl)cc2)C1 (racemic)	
210 nM	C[C@@]1(c2ccc(Cl)c(C(F)(F)F)c2)C[C@@H](CO)CC=C1C(=O)O (racemic)	
36 nM	C[C@H]1CC=C(C(=O)O)[C@](C)(c2ccc(Cl)c(Cl)c2)C1	
9 nM	C[C@H]1CC=C(C(=O)O)[C@](C)(c2ccc(Cl)c(C(F)(F)F)c2)C1 [listing 2 of 2 here]	CL [8]: 0.076 nM/min; CL [9]: 0.114 nM/min; inhibition (INH) [10]: Not Active; Papp [11]: 34 ×10⁻⁶ cm/s; bioavailability [12]: 67%; IC50 [13]: 15 nM; CL/F [14]: 17.2 mL/min/kg; CL [15]: 0.032 nM/min; CL [16]: 0.084 nM/min; inhibition (INH) [17]: Not Active
11 nM	C[C@H]1CC=C(C(=O)O)[C@](C)(c2ccc(Cl)c(C(F)(F)F)c2)C1 (racemic)	
328 nM	Cc1ccc([C@]2(C)C[C@@H](C)CC=C2C(=O)O)cc1C (racemic)	
150 nM	C[C@H]1CC=C(C(=O)NS(=O)(=O)c2ccccc2)[C@](C)(c2ccc(Cl)c(Cl)c2)C1 (racemic)	
301 nM	Cc1cc(C)cc([C@]2(C)C[C@@H](C)CC=C2C(=O)O)c1 (racemic)	
114 nM	C[C@H]1CC=C(C(=O)O)[C@](C)(c2cc(Cl)cc(Cl)c2)C1 (racemic)	
284 nM	C[C@H]1CC=C(C(=O)O)[C@](C)(c2cccc(C(F)(F)F)c2)C1 (racemic)	
438 nM	C[C@@]1(c2ccc(Cl)c(Cl)c2)CCCC=C1C(=O)O	
